Test results taken from the RNAGym collection of RNA variant scans (doi:10.1002/anie.201605470).

B1: Osa-1-4 twister ribozyme (parent)
chain: CCGCCUAACACUGCCAAUGCCGGUCCCAAGCCCGGAUAAAAGUGGAGGGGGCGG

Variants of: B1
Test: self-cleavage, relative activity (ratio to wild type); higher = more cleavage; co-transcriptional
Procedure, shortened: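 A DNA template for a 54-nucleotide Oryza sativa twister ribozyme was synthesised with 97 % wild-type base and 1 % of each other base at the 48 positions downstream of the cleavage site. It was transcribed in vitro for 2 h at 37 °C, allowing co-transcriptional self-cleavage, then reverse-transcribed with a template-switching oligonucleotide, PCR-amplified and deep-sequenced. Cleavage status was scored from reads with or without upstream sequence. Relative activity is fraction cleaved normalised to wild type.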

Variant	self-cleavage
C33G G23U	0.03
C33G G23A	0.05
C33U U24A	0.14
C33U U24G	0.03
C33U U24C	0.06
C33G G22A	0.16
C33G G22C	0.62
C33G G22U	0.87
C32G G54A	0.15
C32G G54U	0.25
C32G G54C	0.09
C33A U43C	0.06
C33A U43G	0.08
C33A U43A	0.08
C33U G47U	0.07
C33U G47C	0.07
C33U G47A	0.08
C33U U18G	0.48
C33U U18A	0.81
C33U U18C	0.63
C32U C9U	0.05
C32U C9A	0.02
C32U C9G	0.09
C33G G47A	0.03

Variant	self-cleavage
C33G G47C	0.03
C33G G47U	0.02
C33U G23C	0.04
C33U G23U	0.04
C33U G23A	0.09
C33A U24A	0.05
C33A U24C	0.05
C33A U24G	0.02
C32U G30U	0.02
C32U G30C	0.02
C32U G30A	0.02
C33A G42C	0.06
C33A G42A	0.06
C33A G42U	0.03
C32U G51A	0.07
C32U G51C	0.05
C32U G51U	0.05
C33G U18C	0.08
C33G U18G	0.08
C33G U18A	0.07
C33A G50U	0.1
C33A G50A	0.1
C33A G50C	0.08
C33G C52A	0.08

Variant	self-cleavage
C33G C52U	0.05
C33G C52G	0.26
C33A U12A	0.06
C33A U12C	0.06
C33A U12G	0.06
C33G G19A	0.05
C33G G19C	0.02
C33G G19U	0.03
C33A G49U	0.04
C33A G49C	0.04
C33A G49A	0.05
C32U U12A	0.1
C32U U12C	0.08
C32U U12G	0.09
C32G U43C	0.09
C32G U43A	0.1
C32G U43G	0.11
C32U U43C	0.06
C32U U43G	0.09
C32U U43A	0.09
C32G G49C	0.04
C32G G49A	0.05
C32G G49U	0.05
C32G U12G	0.06

Variant	self-cleavage
C32G U12A	0.12
C32G U12C	0.08
C33A G19C	0.03
C33A G19A	0.07
C33A G19U	0.04
C33A G45C	0.04
C33A G45U	0.04
C33A G45A	0.06
C33U G49A	0.08
C33U G49U	0.08
C33U G49C	0.07
C33U G51C	0.08
C33U G51A	0.35
C33U G51U	0.13
C33G U43C	0.03
C33G U43A	0.06
C33G U43G	0.06
C33U U43A	0.19
C33U U43G	0.09
C33U U43C	0.09
C33G G13A	0.03
C33G G13C	0.01
C33G G13U	0.01
C32G G50U	0.11

Variant	self-cleavage
C32G G50C	0.09
C32G G50A	0.1
C32U G45A	0.08
C32U G45C	0.03
C32U G45U	0.04
C33G G50C	0.05
C33G G50U	0.09
C33G G50A	0.06
C32G U24A	0.06
C32G U24G	0.02
C32G U24C	0.05
C32U G35A	0.08
C32U G35U	0.06
C32U G35C	0.06
C33G U12G	0.07
C33G U12A	0.05
C33G U12C	0.03
C33U C9G	0.3
C33U C9A	0.2
C33U C9U	0.39
C32U G49U	0.05
C32U G49C	0.03
C32U G49A	0.05
C33A G53A	0.08

Variant	self-cleavage
C33A G53U	0.06
C33A G53C	0.04
C32G G53C	0.06
C32G G53A	0.1
C32G G53U	0.07
C33A G54A	0.11
C33A G54C	0.07
C33A G54U	0.24
C33A C9U	0.07
C33A C9A	0.05
C33A C9G	0.08
C33U G42C	0.08
C33U G42U	0.07
C33U G42A	0.14
C33G G49U	0.02
C33G G49A	0.05
C33G G49C	0.03
C33U G13U	0.03
C33U G13C	0.02
C33U G13A	0.04
C32G G51A	0.09
C32G G51U	0.07
C32G G51C	0.05
C33G G44C	0.05

Variant	self-cleavage
C33G G44U	0.05
C33G G44A	0.05
C33G G42U	0.02
C33G G42C	0.05
C33G G42A	0.05
C32U G13U	0.01
C32U G13A	0.03
C32U G13C	0.01
C32U G42U	0.03
C32U G42C	0.07
C32U G42A	0.08
C33U G30C	0.04
C33U G30A	0.04
C33U G30U	0.03
C33U G48A	0.07
C33U G48U	0.04
C33U G48C	0.05
C33A U18A	0.15
C33A U18G	0.17
C33A U18C	0.12
C32U U24G	0.01
C32U U24C	0.06
C32U U24A	0.06
